Bioassay records (PubChem)
In the library only some 5.5% were active in any assay of this set; here they are far more common.
HSV replic up: HSV replication enhancement. HSV replication augmentation in cells, fold increase. maximum fold increase. 0.005% of 220,000 active; in the data active = maximum fold increase above about 1.5; inconclusive = no clear call, values can overlap the other calls; tested in PC3 cells
STAT3 activator: increases IL-6 driven STAT3 reporter signal; U3A cells, IL-6 STAT3-luciferase reporter, luminescence; 100% = signal with IL-6 EC80 alone; activation (% of control), % at 5.6 µM; 0.91% of 190,000 active; AID 871;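 active = activation above the screen-wide mean of compound activation plus 3 SD, cut at about 130% in these data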;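 also: 0% = background luminescence of wells with medium and substrate only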
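Test system: STAT3-luciferase reporter U3A cells; Detection: reporter luminescence signal; Times: 1 h compound pre-exposure, 6 h IL-6 stimulation, 37 °C; Benchmarks: IL-6-only high control; Also added: IL-6 stimulus at 33 ng/mL final.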
STAT1 inh: reduces IFN-gamma driven STAT1 reporter signal. NIH 3T3 STAT1-luciferase reporter, luminescence. inhibition, % at 5.5 µM. 0.35% of 200,000 active;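 active = inhibition above a set limit, the mean inhibition across all tested compounds plus 3 SD, cut at about 34% in these data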;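 also: 0% = IFN-gamma with DMSO and 100% = IFN-gamma with 300 µM nifuroxazide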
STAT3 inh: reduces IL-6 driven STAT3 reporter signal; AID 862; 0.89% of 190,000 active; inhibition, % at 5.5 µM; U3A cells, IL-6 STAT3-luciferase reporter, luminescence; host cell line lacks STAT1;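 active = inhibition above the mean inhibition across all screened compounds plus 3 SD, cut at about 44% in these data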;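 also: 0% = DMSO only wells and 100% = 100 µM nifuroxazide control wells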
STAT1 activator: activators of IFN-gamma induced STAT1 signaling. AID 932. 2.6% of 200,000 active. NIH 3T3 STAT1-luciferase reporter, luminescence; 100% = IFN-gamma alone, no compound. activation (% of control), % at 5.5 µM;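 active = activation above the screen-wide mean activation plus 3 SD, cut at about 130% in these data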;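 also: raw ratio to IFN-gamma control signal so 100% means no change and 0% no light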
Cl transport mod: modulates chloride dependent transport by human KCC2; 2.2% of 190,000 active; B-score of Tl+ flux slope (higher = more flux/activation; lower = inhibition) at 10 µM; KCC2 cells, thallium flux FluoZin-2 fluorescence;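 active = thallium flux slope and its plate-corrected score both differing from the plate sample mean at a set confidence after two filtering rounds, in either direction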;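 also: slope of fluorescence scaled to starting intensity during 10 to 20 s after thallium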
Target sequence (Q9H2X9 whole entry, looked up): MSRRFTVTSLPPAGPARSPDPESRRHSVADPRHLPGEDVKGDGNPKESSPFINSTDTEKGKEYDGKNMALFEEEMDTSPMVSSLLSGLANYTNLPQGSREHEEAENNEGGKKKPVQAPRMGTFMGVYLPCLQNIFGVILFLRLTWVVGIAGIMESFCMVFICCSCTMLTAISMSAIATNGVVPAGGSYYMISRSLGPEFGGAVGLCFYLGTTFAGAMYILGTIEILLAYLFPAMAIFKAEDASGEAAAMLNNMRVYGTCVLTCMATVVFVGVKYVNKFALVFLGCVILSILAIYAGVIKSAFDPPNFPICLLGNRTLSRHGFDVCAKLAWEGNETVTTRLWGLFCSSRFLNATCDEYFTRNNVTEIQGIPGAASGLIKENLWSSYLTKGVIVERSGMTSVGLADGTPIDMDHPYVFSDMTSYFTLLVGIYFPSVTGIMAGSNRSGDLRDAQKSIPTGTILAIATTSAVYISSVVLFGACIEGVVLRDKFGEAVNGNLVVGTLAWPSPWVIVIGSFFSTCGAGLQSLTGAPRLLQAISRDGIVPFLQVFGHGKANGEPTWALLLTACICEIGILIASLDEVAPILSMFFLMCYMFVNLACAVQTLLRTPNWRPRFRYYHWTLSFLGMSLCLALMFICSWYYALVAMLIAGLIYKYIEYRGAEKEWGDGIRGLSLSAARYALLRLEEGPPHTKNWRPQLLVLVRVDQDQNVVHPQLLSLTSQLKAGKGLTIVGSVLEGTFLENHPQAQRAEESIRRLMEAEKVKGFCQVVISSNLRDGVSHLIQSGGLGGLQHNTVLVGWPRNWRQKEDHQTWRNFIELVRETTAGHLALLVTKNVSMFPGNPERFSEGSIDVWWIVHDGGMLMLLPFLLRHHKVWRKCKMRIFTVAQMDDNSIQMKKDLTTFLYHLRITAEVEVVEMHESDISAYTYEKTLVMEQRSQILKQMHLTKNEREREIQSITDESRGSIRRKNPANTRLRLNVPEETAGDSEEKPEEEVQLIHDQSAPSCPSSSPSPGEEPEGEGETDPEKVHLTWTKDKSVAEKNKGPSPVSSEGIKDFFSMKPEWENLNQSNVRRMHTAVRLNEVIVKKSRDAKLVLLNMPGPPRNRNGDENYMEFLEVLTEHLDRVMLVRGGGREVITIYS
KCC2 secondary: KCC2 (human) modulation, secondary assay. HEK293-KCC2, thallium flux, FluoZin2 fluorescence; active compounds read high. shares compounds with Cl transport mod. normalised thallium flux (F/F0 slope) at 10 µM. 15% of 3,700 active;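 active = thallium flux slope above the same plate's solvent-only control mean plus 3 SD; inconclusive = the two replicate wells disagree; inactive = no significant difference from solvent-only control wells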
KCC2 bumet counter: thallium flux persisting under bumetanide in KCC2 cells, counter-screen secondary assay; shares compounds with Cl transport mod; HEK293-KCC2 + bumetanide/ouabain, thallium flux FluoZin2; active compounds read high; normalized thallium flux at 10 µM; 49% of 3,700 active;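 active = thallium entry rate above the same plate's blocked-transporter control wells by more than 3 SD; inconclusive = the two repeat wells disagree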;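 also: raw slope of fluorescence over initial fluorescence between 10 and 20 s after thallium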
KCC2 sec2: KCC2 (human) modulation, second secondary assay; 23% of 3,700 active; normalized thallium flux at 10 µM; HEK293-KCC2, thallium flux FluoZin2 fluorescence; actives lie on both sides; F/F0 rise rate, 10–20 s post-thallium; shares compounds with Cl transport mod; AID 1715;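 active = thallium flux slope more than 3 SD above or below the plate's solvent-only control mean, mostly below; inconclusive = the two repeat wells disagreed; inactive = no significant shift from solvent-only controls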;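 also: raw slope with 0.1% DMSO as baseline and bumetanide as block control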
HEK counter1: acts in parental HEK cells, KCC2 counter-screen; shares compounds with Cl transport mod; HEK293 parental cells, thallium flux FluoZin2, ouabain; baseline-ratio fluorescence slope, 10–20 s after thallium; thallium flux rate (normalised fluorescence) at 10 µM; 46% of 3,700 active;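 active = thallium flux rate significantly above the same plate's solvent-only control wells, beyond their mean plus 3 SD; inconclusive = the two replicate wells gave conflicting results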
KCC2 retest ouab: confirmation of human KCC2 modulators with ouabain; shares compounds with Cl transport mod; HEK293-KCC2, thallium flux FluoZin2 fluorescence; bidirectional: low = inhibitor, high = activator; raw Tl+ flux slope (below DMSO = inhibition, above = activation) at 10 µM; 48% of 3,700 active; AID 1717;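 active = thallium flux slope beyond 3 SD from same-plate DMSO control mean in most replicates, usually higher, sometimes lower; inconclusive = repeat tests gave conflicting results; inactive = no significant difference from controls in most replicates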;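 also: slope of initial-normalized fluorescence between seconds 10 and 20 after thallium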
HEK293 Tl flux2: counter-screen for KCC2 modulators: effect in parental HEK293 cells; 33% of 3,700 active; shares compounds with Cl transport mod; thallium flux FluoZin-2 fluorescence slope; thallium flux slope at 10 µM; AID 1718;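 active = thallium flux slope above the same plate's solvent-control mean plus 3 SD in both duplicate wells; inconclusive = duplicate wells that disagreed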;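 also: run without ouabain in cells lacking the KCC2 cotransporter; slope of fluorescence scaled to its starting value between 10 and 20 s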
* marks the source's active call; other numbers are inactive results; i = inactive; ? = inconclusive; · = not tested or not shown.

SMILES	HSV replic up	STAT3 activator	STAT1 inh	STAT3 inh	STAT1 activator	Cl transport mod	KCC2 secondary	KCC2 bumet counter	KCC2 sec2	HEK counter1	KCC2 retest ouab	HEK293 Tl flux2
Cc1ccc(Cn2c(SCC(N)=O)nc3c2c(=O)n(C)c(=O)n3C)cc1	i	99	-4	3	104	4.8*	0.0064	?	0.034	0.0075	0.019	0.011
COc1cccc(-c2nnc(NC(=O)c3ccc(S(=O)(=O)N4CCOCC4)cc3)o2)c1	i	103	3	-1	97	-0.12	·	·	·	·	·	·
CC(/C=C1\SC(=S)N(NS(=O)(=O)c2ccc(C)cc2)C1=O)=C\c1ccccc1	i	·	·	·	·	99*	0.0065	0.1*	0.072*	0.083*	0.08*	0.071*
CCOc1ncccc1C(=O)N1CCN(Cc2ccc3c(c2)OCO3)CC1	i	113	-1	-14	101	4.8*	0.016	0.0042	0.028	0.0077	0.018	0.0093
Fc1ccc(NC(=S)N/N=C/c2ccc(F)c(F)c2)cc1	i	100	-16	4	115	27*	0.016*	0.063*	0.031	0.022*	0.044*	0.013*
COc1ccc(C2CCCN2C(=O)Nc2ccc(Cl)cc2)cc1OC (centres undefined)	i	90	-5	20	104	-3.3*	0.0066	0.0049	0.03	0.0075	?	0.011
Cn1c(C(=O)NCCN2CCN(c3ccccc3F)CC2)cc2c(=O)n(C)c3ccccc3c21	·	101	1	-1	100	-4.7*	0.005	0.0048	0.022*	0.0076	?	0.011
Cc1cccc(C(=O)NC(=S)NNC(=O)Cc2ccccc2)c1	i	105	6	-8	95	14*	0.019*	0.048*	0.037	0.025*	0.041*	0.015*
O=C(Nc1ccc(Cl)cn1)c1ccc(-c2ccc(Cl)c(Cl)c2)o1	i	110	0	-1	100	0.32	·	·	·	·	·	·
CCCCSc1nnc(-c2ccc(OC)cc2)n1C	i	99	1	2	100	-5*	0.0058	0.004	0.028	0.0069	0.017	0.0098
Cc1cccc(NC(=S)NNC(=O)COc2ccc(Cl)cc2Cl)c1	i	77	6	30	94	6.5*	0.01	0.16*	0.035	0.028*	0.053*	0.013*
CC1(C)Cc2c(C#N)c(NCCc3ccccc3)nc(-c3ccco3)c2CO1	i	107	4	-4	97	-0.43	0.0052	0.0043	0.029	0.0072	0.018	0.01
COc1ccc(/C=N/NC(=O)Cn2cnc3ccccc3c2=O)cc1OC	i	93	8	12	93	0.47	·	·	·	·	·	·
CC(=O)c1ccc(C(=O)Nc2nnc(-c3ccc(Cl)cc3)o2)cc1	i	·	·	·	·	22*	0.022*	0.09*	?	0.045*	0.05*	0.016*
O=C(Cn1nc2ccccc2n1)N/N=C/c1cc(Cl)cc([N+](=O)[O-])c1O	i	109	7	-6	92	-5.3*	0.0071	?	0.025*	0.0071	?	0.011
C/C(=N/NC(=O)c1ccncc1)c1c[nH]c2ccccc12	i	96	-6	6	105	-2.2	·	·	·	·	·	·
O=C(Nc1ccc(OC(F)(F)F)cc1)c1[nH]ncc1[N+](=O)[O-]	i	93	5	11	94	13*	0.0081	0.02*	0.033	0.022*	?	0.016*
CSc1sc(C(=O)O)c2c1C(=O)CCC2	i	100	-1	4	101	-4*	0.0099	?	0.035	0.0076	0.023	0.011
Cc1c(CN2CCCC(CO)(Cc3cccc(Cl)c3)C2)cnn1C (centres undefined)	i	99	-2	8	100	-0.22	·	·	·	·	·	·
Cc1ccc(SCCNC(=O)/C=C/c2cccc([N+](=O)[O-])c2)cc1	i	107	-12	-5	111	-4.5*	0.0073	0.0047	0.035	0.0068	0.015*	0.011
COc1ccc(C(=O)c2cn[nH]c2-c2cc(Cl)ccc2O)cc1	i	94	1	12	99	-5.1*	0.0099	0.006	0.033	0.0072	0.022	0.011
COc1ccc(-c2cc3nc(C)n(N)c(=O)c3s2)cc1	i	·	·	·	·	-0.85	·	·	·	·	·	·
O=C(NC(=S)NCc1ccc(F)cc1)c1ccccc1	i	90	7	19	93	48*	0.027*	0.053*	0.039*	0.021*	0.029*	0.023*
Cc1cc(C(=O)Nc2nnc(C3CCCCC3)s2)cs1	i	102	-4	2	105	-0.27	·	·	·	·	·	·
Cc1nnc(NC(=O)c2ccccc2Oc2ccccc2)s1	i	108	2	-5	98	0.77	·	·	·	·	·	·
SMILES	HSV replic up	STAT3 activator	STAT1 inh	STAT3 inh	STAT1 activator	Cl transport mod	KCC2 secondary	KCC2 bumet counter	KCC2 sec2	HEK counter1	KCC2 retest ouab	HEK293 Tl flux2
Cc1ccc2oc(-c3cccc(NC(=O)Cn4cnc5c(=O)n(C)c(=O)n(C)c54)c3)nc2c1	i	97	-15	4	113	0.66	·	·	·	·	·	·
Cc1cccc(OCC(=O)N/N=C/CC(C)c2ccccc2)c1C (centres undefined)	i	102	-3	2	103	-4.5*	0.0089	0.0054	0.031	0.0074	?	0.011
CCC(=O)c1cc(F)c(N2CCN(C(=O)Cc3ccccc3)CC2)cc1C	i	102	6	1	94	-2.9*	0.0074	0.0053	0.033	0.0074	0.018*	?
CCC1=NN2C(=N)/C(=C\c3cccn3-c3c(C)cccc3C)C(=O)N=C2S1	i	113	-2	-12	100	9*	?	0.028*	0.036	0.032*	0.03*	0.015*
O=C(Nc1cccc(C(=O)O)c1)/C(=C\c1ccc2c(c1)OCO2)NC(=O)c1ccc(Br)cc1	i	102	-3	0	102	0.44	·	·	·	·	·	·
Fc1ccc(NC(=S)Nc2cc(Cl)ccc2Cl)cc1	i	74	16	32	86	3.5*	0.008	0.015*	?	0.018*	0.026*	0.015*
